The values that follow come from paper PMC11814085 (Scientific Reports, 2025).

The subject of data set [1] is TNBC cancer cell lines and LSEC. As to the kind of experiment: Cellular partitioning and in vitro therapeutic index across cell lines/type. It is filed as in vitro ADME. The settings on record: range over cancer cell lines.
Data set [2] relates to TNBC cell lines and LSECs. As to the kind of experiment: GR analysis, comparison across cell lines/type. It counts as cell-based.
The next data set deals with MDA-MB-468. As to the kind of experiment: Live cell imaging of growth, fluorescent nuclear marker. It counts as cell-based. The settings on record: MDA-MB-468, highest doses. In outline: (§1)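 Cells were transfected with a red fluorescent nuclear marker. Growth in the presence of test compound was followed longitudinally by live-cell imaging of nuclei, as a check independent of the CellTiter-Glo endpoint.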

For a further data set, the system named is MDA-MB-468 cells. As to the kind of experiment: CTG assay in presence and absence of P-gp inhibitor. It counts as cell-based. A digest of the protocol: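 MDA-MB-468 cells were seeded at their pre-optimized density and allowed to adhere for 24 h. They were then exposed continuously to 0–200nM test compound for 3 days, in parallel with and without 0.6 µM zosuquidar (P-gp inhibitor). Read-out was CellTiter-Glo 2.0 cellular ATP.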

The test system of another data set is HCC1937. As to the kind of experiment: Live cell imaging of growth, fluorescent nuclear marker. It counts as cell-based. In outline: as §1
A further data set has as its system tubulin. The conditions noted are these: cell free system; cited from earlier work.
The subject of another data set is P-gp. The settings on record: read-out: P-gp inhibition Ki; cited from earlier work.

Square brackets hold non-standard residues; d marks the D form. Peptide text beside a SMILES is read from it. * marks the point of attachment. Dolaproine = CO[C@@H]([C@@H]1CCCN1)[C@@H](C)C(=O)O; Dil = CC[C@H](C)[C@H](NC)[C@@H](CC(=O)O)OC; Doe = c1ccc(C[C@H](N*)c2nccs2)cc1; X1 = C[C@@H](N*)[C@@H](O)c1ccccc1; NMeV = CN[C@H](C(=O)O)C(C)C

`CC[C@H](C)[C@@H]([C@@H](CC(=O)N1CCC[C@H]1[C@H](OC)[C@@H](C)C(=O)N[C@@H](Cc1ccccc1)c1nccs1)OC)N(C)C(=O)[C@@H](NC(=O)[C@@H](NC)C(C)C)C(C)C` [MMAD, Monomethyl auristatin D] (H-[NMeV]V[Dil][Dolaproine]-Doe): the “in vitro therapeutic index (TI), ratio of intracellular GR50 in LSEC to that in the cancer cell lines” value in data set [1] was 12–244 x. In addition, in data set [2] (media GR50, across cell lines/type), the “GR50, fold lower than MMAE” value is 6-31 x.

Consider `CC[C@H](C)[C@@H]([C@@H](CC(=O)N1CCC[C@H]1[C@H](OC)[C@@H](C)C(=O)N[C@H](C)[C@@H](O)c1ccccc1)OC)N(C)C(=O)[C@@H](NC(=O)[C@@H](NC)C(C)C)C(C)C` [MMAE, Monomethyl auristatin E] (H-[NMeV]V[Dil][Dolaproine]-X1), for which the “cell growth in live cell imaging” value is listed as “completely inhibited” with MDA-MB-468 and “only marginal inhibition” with HCC1937. In addition, the “dose response in presence and absence of P-gp efflux pump inhibitor” value with MDA-MB-468 cells (MDA-MB-468, with and without 0.6 µM Zosuquidar) is recorded as “nearly identical dose response”. Besides, the “in vitro therapeutic index (TI), ratio of intracellular GR50 in LSEC to that in the cancer cell lines” value in data set [1] is 3-60 x. The “GR50 in LSECs, fold higher than in cancer cell lines” value in data set [2] (media GR50, LSECs versus cancer cell lines) is reported as 3-21 x.

As to `CC[C@H](C)[C@@H]([C@@H](CC(=O)N1CCC[C@H]1[C@H](OC)[C@@H](C)C(=O)N[C@@H](Cc1ccccc1)C(=O)O)OC)N(C)C(=O)[C@@H](NC(=O)[C@@H](NC)C(C)C)C(C)C` [MMAF, monomethyl auristatin F] (H-[NMeV]V[Dil][Dolaproine]F-OH), the “tubulin binding affinity, fold better than MMAE” value in the data set with tubulin is ~ 5 x.

As a reminder, the Ki is the equilibrium dissociation constant of an inhibitor or competing ligand from its target. Regarding `O[C@@H](COc1cccc2ncccc12)CN1CCN([C@@H]2c3ccccc3[C@@H]3[C@H](c4ccccc42)C3(F)F)CC1` [Zosuquidar], the Ki in the data set on P-gp was 60 nM. For the same molecule, the “effect of P-gp inhibitor by itself on cell growth” value in the data set on MDA-MB-468 cells (auristatin free MDA-MB-468 cells, 0.6 µM) is “did not have undesired effect on cell growth”.
